Tb MetRS inh = Trypanosoma brucei MetRS inhibition; purified T. brucei MetRS, ATP depletion, Kinase-Glo luminescence; inhibition, % at 11.9 µM; 0.4% of 360,000 active;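 active = inhibition above a per-plate cutoff of the control wells' mean inhibition plus 3 SD, cut at about 5.5% in these data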;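 note: 0% = DMSO wells median and 100% = median of wells with control inhibitor compound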
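Dosing: 11.9 µM compound single dose, 0.9% DMSO; Assay system: purified T. brucei MetRS enzyme; Measured by: Kinase-Glo luciferase luminescence reporting remaining unconsumed ATP; Schedule: 15 min plus 2 h at 25 °C.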
NPR2 activator = GC-B (human) receptor activation | P20594 | HEK293-GC-B cells, CNP EC30, cGMP TR-FRET; 0% at EC30 CNP, 100% saturating CNP | activation, % at 10 µM | 0.11% of 370,000 active | AID 1920062;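 active = activation at 10 µM reaching about 35% in either raw or pattern-adjusted values, limit read from the data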
SKN-1 inh = inhibitors of C. elegans SKN-1 | AID 624304 | inhibition, % at 21.8 µM | 0.49% of 360,000 active | C. elegans VP596 Pgst-4::GFP/RFP ratio, acrylamide-induced, 24 h;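 active = interference check ratio from 0.5 to 1.5 plus GFP to RFP signal ratio inhibition reaching or exceeding a fixed threshold, cut at about 30% in these data, passing the limit was not always enough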
A1 inh = inhibitors of the anti-apoptotic protein A1, read as caspase activation; 0.066% of 330,000 active; AID 2462; caspase activation, % (no concentration beside the values); MEF A1-2A-BIM cells, Caspase-Glo 3/7 luminescence, 3 h; percent of clofoctol response, vehicle zero;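 active = over half of replicate activation scores above 10%, or exactly half above 10 with the replicate mean above 10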
GC-A act = GC-A (human) enzyme activation | HEK293 GC-A cells, cGMP TR-FRET, EC30 ANP; 0% at EC30 ANP, 100% saturating ANP | 0.14% of 370,000 active | activation, % at 10 µM | AID 1671463 | P16066; in the data active = activation above about 40%
MT1-MMP act inh = blocks activation of human MT1-MMP. GFP/RFP ratio change, % at 20 µM. P50281. HT1080 RFP-PRO-GFP cells, GFP/RFP ratio fluorescence, overnight; percent of plate control window, DMSO zero. AID 651647. 0.061% of 360,000 active;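 active = GFP/RFP ratio change of at least 30% with cell ATP level not reduced by more than half and red fluorescence within 50% of control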
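Read-out: GFP/RFP fluorescence ratio; Test system: RFP-PRO-GFP reporter HT1080 cells; Compound dosing: single-point 20 µM compound, 1% DMSO; Times: overnight compound exposure at 37 °C.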
TbMetRS confirm = Trypanosoma brucei MetRS inhibition confirmed | T. brucei MetRS enzyme, luminescence (ATP depletion) | AID 624412 | inhibition, % at 11.9 µM | 93% of 1,400 active | shares compounds with Tb MetRS inh; in the data active = inhibition above about 7%
Jurkat cytotox = counter-screen for T. brucei MetRS inhibitors: Jurkat cell cytotoxicity; shares compounds with Tb MetRS inh; Jurkat cells viability, ATP luminescence; inhibition, % at 8.3 µM; 12% of 1,400 active; AID 624413; in the data active = inhibition above about 15%;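 note: 0% = vehicle and 100% = reference inhibitor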
Tb MetRS inh FP = T. brucei MetRS inhibition, orthogonal assay; shares compounds with Tb MetRS inh; purified T. brucei MetRS, fluorescence polarization; inhibition, % at 11.9 µM; 44% of 1,400 active; AID 651607; in the data active = inhibition above about 17%;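 note: 0% = vehicle wells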
* = called active by the depositor; / = no result shown. Only some compounds are listed: those with a hit (about 1.1% of all), similar ones and a draw of the others.

SMILES	Tb MetRS inh	NPR2 activator	SKN-1 inh	A1 inh	GC-A act	MT1-MMP act inh	TbMetRS confirm	Jurkat cytotox	Tb MetRS inh FP
Cc1ccc(-c2csc3ncnc(Oc4ccc5c(C)cc(=O)oc5c4)c23)cc1	0	-7	-1	0	-6	-15	/	/	/
Fc1ccc(-c2nnc(-c3ccc(Cl)cc3)o2)cc1	-2	-8	26	-2	-5	26	/	/	/
C[C@H](NC(=O)CCCOc1ccc(Cl)cc1Cl)c1nnc2ccccn12	7.4*	2	3	0	7	0	16*	1	6
COc1ccc([C@H]2CN(c3ccc(OC)cc3)C(=O)[C@@H]2CC(=O)Nc2ccc(Br)cc2)cc1	8.6*	3	-4	/	1	-5	19*	10	8
O=C(O)[C@H]1CCCN1C(=O)c1ccccc1N1C(=O)[C@@H]2Cc3c([nH]c4ccccc34)C(c3cccc(Cl)c3)N2C1=O (stereo partly drawn)	8.3*	35*	8	0	22	4	18*	4	8
Cc1ccc(Cn2cc(CN3[C@@H](CC(C)C)COc4cccc(F)c4S3(=O)=O)nn2)cc1	/	4	/	/	-1	/	/	/	/
COC(=O)C[C@@H]1CC[C@H]2[C@@H](COc3ccc(NC(=O)c4ccc(Cl)cc4)cc3C(=O)N2C)O1	/	16	/	/	4	/	/	/	/
C=CCNC(=S)NNC(=O)c1ccc(OCCC)cc1	0	0	13	0	8	-3	/	/	/
Cc1ccc2[nH]c3c(NCc4ccccc4)ncnc3c2c1	/	2	/	1	0	/	/	/	/
C[C@H](O)[C@@H]1C(=O)N2CCc3c([nH]c4ccccc34)[C@@H]2C[C@@H]1N(C)C(=O)Nc1cc(Cl)cc(Cl)c1	71*	-7	7	/	-4	4	91*	18*	70*
CN(Cc1cc(Cl)cc(Cl)c1)[C@H]1C[C@H]2c3[nH]c4ccccc4c3CCN2C(=O)[C@H]1CO	62*	1	2	/	-3	-31	106*	-3	86*
CCNC(=S)Nc1ccc2cn[nH]c2c1	-1	5	5	0	-1	0	/	/	/
Fc1ccc(NC(=S)NCCc2ccc(Cl)cc2)cc1	0	-1	6	1	-1	7	/	/	/
O=C(NCC1CC1)c1ccc(Nc2nc3ccc(Br)cc3[nH]2)cc1	7.3*	7	-7	0	9	7	46*	8	20*
Cc1nc(NC(=O)CSc2ccc(-c3nc4ccccc4[nH]3)cn2)sc1C	19*	4	17	-5	8	5	36*	12	11
COc1cc(/C=C2\CCc3c2nc2ccccc2c3C(=O)O)cc(OC)c1OC	0	1	5	-4	19	4	/	/	/
Cc1csc(CNc2ncnc3ccc(-c4ccccc4Cl)cc23)c1	6.0*	13	13	0	10	-3	25*	4	20*
Cc1noc(C)c1S(=O)(=O)N(C)C[C@H]1Oc2c(NC(=O)Nc3ccccc3)cccc2C(=O)N([C@H](C)CO)C[C@@H]1C	17*	0	21	0	-4	-2	57*	3	25*
COc1cc2c(cc1OC)CN(c1ccc([N+](=O)[O-])cc1Cl)CC2	5	0	-10	0	15	8	/	/	/
CCC12CN(C(=O)c3ccc([N+](=O)[O-])cc3)CC(CC)(CN(C(=O)c3ccc([N+](=O)[O-])cc3)C1)C2=O	0	-3	-6	0	0	2	/	/	/
O=C(CCNS(=O)(=O)c1cccc2nonc12)Nc1ccc(Cl)cc1	10*	-8	1	0	-3	-2	21*	0	6
